# AF4-AF9 inh – blocks AF4 peptide binding to human AF9 | P42568 | AlphaScreen, biotin-AF4 peptide binding to FLAG-AF9 | inhibition, % at 10 µM | actives 0.47% (n = 350,000);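 active = every replicate reaching a set inhibition limit, whatever the replicate mean, cut at about 25% in these data; inconclusive = mean inhibition reaches that limit but some replicates miss it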
# rRNA inh HTS – inhibits bacterial ribosomal RNA function over humanized ribosomes; E. coli WT GFP vs humanized-ribosome RFP mutants, fluorescence, 24 h; stronger effect = lower value; DMSO median 0, no signal -100; GFP signal change (wild-type ribosome), % (test concentration not listed); actives 1.6% (n = 350,000);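 active = significant combined selectivity score with lowered wild-type GFP, culture density cut under 30%, mutant RFP and density less affected; inactive = any of these conditions unmet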
# S100A4 MyoIIA – blocks human S100A4 binding to myosin IIA peptide; actives 0.14% (n = 360,000); P26447; S100A4/TAMRA-MyoIIA peptide fluorescence polarization; inhibition, % at 10.7 µM;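 active = mean inhibition of at least 70% across replicates, with every replicate also reaching that level; inconclusive = mean inhibition reaches 70% but some replicates fall short; inactive = mean inhibition below 70%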
# Target sequence (P26447 whole entry, looked up): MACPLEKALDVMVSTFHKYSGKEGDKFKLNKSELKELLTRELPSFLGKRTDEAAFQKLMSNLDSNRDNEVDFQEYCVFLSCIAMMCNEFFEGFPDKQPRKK
#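 assay system = human S100A4 monomer with TAMRA-labelled myosin IIA peptide | also added = labelled myosin peptide probe, 5 nM | incubation = 5 min between mix addition and reading | control set = DMSO and TFP controls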
# Cneo AK release – causes C. neoformans cell lysis. adenylate kinase release luminescence, 4 h; normalised: neutral wells 0, clomiphene wells 100. lysis activity, % at 15 µM. actives 0.2% (n = 360,000);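 active = mean lysis activity across replicates of at least 80%, whatever share of replicates individually reach that level; inactive = mean lysis activity below 80%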
#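 Material – log-phase Cryptococcus neoformans yeast cells · Input – 5 × 10^6 yeast cells/mL · Medium – fresh YPD growth medium · Doses – single compound concentration per well · Timing – static 4 h at 37 °C with compound, 1 h detection · Detection – adenylate kinase release luminescence · Read-out – signal increase indicating cell lysis · Control set – Clomiphene as positive lysis control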
# DENV2 CPE – DENV2-induced cell death inhibition. AID 651640. CPE inhibition, % at 9.99 µM. DENV2-infected cells, cytopathic effect rescue, plate reader. actives 1.7% (n = 350,000); in the data active = CPE inhibition above about 20%, passing the limit was not always enough; inconclusive = no clear call, values can overlap the other calls; tested in BHK-21 cells
# PfHsp90 set2 – growth inhibition of yeast expressing Plasmodium Hsp90; S. cerevisiae expressing PfHsp90, BacTiter-Glo ATP, 48 h; yeast lacking PDR1 and PDR3 efflux regulators; inhibition, % at 9.4 µM; actives 0.32% (n = 310,000); AID 504621;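 active = every replicate shows inhibition above about 80%, whatever the replicate mean, limit read from the data; inconclusive = mean inhibition reaches the set limit but some replicate falls short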
# Hits are given with their value; i = inactive; ? = inconclusive; nt = not tested or not shown. A selection: hits, their analogues and other compounds. The true share with any hit is near 3.2%.
SMILES,AF4-AF9 inh,rRNA inh HTS,S100A4 MyoIIA,Cneo AK release,DENV2 CPE,PfHsp90 set2
C=Cc1ccc(Cn2c(C)c(C(=O)NCc3cccc(C(F)(F)F)c3)sc2=O)cc1,i,i,i,i,57,nt
Cc1nc2ccc(NC(=O)c3ccc(Cl)c(NC(=O)c4cccs4)c3)cc2s1,nt,nt,nt,i,nt,i
COc1cccc(-c2cnc3c(NC=O)cc(-c4ccc(N5CCN(C)CC5)cc4)cn23)c1,35,i,i,i,i,nt
C[C@H]1CN([C@@H](C)CO)C(=O)c2c(c3ccccc3n2C)-c2ccccc2CO[C@H]1CN(C)Cc1ccc(Cl)c(Cl)c1,i,i,i,nt,i,nt
O=C1CNC[C@H]2[C@H](c3ccc(-c4ccccc4F)cc3)[C@@H](CO)N12,i,i,i,nt,37.0,nt
CNC[C@@H]1Oc2c(NC(=O)C3CCOCC3)cccc2C(=O)N([C@H](C)CO)C[C@H]1C,i,i,i,i,i,nt
CCCN1C[C@@H](C)[C@@H](OC)CN(C)C(=O)c2ccc(NC(=O)Nc3c(C)noc3C)cc2OC[C@H]1C,i,i,i,i,i,nt
CC1(C)Cc2c(c(N3CCOCC3)nc3sc4c(NCC5CCCO5)nnnc4c23)CS1 (configuration not stated),26,i,i,i,i,i
O=C(C[C@@H]1C=C[C@H](NC(=O)c2ccncc2)[C@@H](CO)O1)NCc1ccncn1,i,i,i,nt,i,nt
COc1ccc(-c2ccc3n(c2=O)C[C@H]2[C@H](CO)[C@@H](C(=O)N4CCCCC4)[C@@H]3N2C)cc1,i,i,i,i,i,nt
C[C@@H]1CCCCO[C@@H](CN(C)S(=O)(=O)c2ccc(F)cc2)[C@@H](C)CN([C@H](C)CO)C(=O)c2cc(NS(=O)(=O)c3ccc(F)cc3)ccc2O1,nt,i,nt,i,i,nt
C[C@H](CO)N1C[C@H](C)[C@H](CN(C)C(=O)Nc2cccc3ccccc23)OCCCC[C@H](C)Oc2ccc(NC(=O)Cc3ccccc3)cc2C1=O,i,i,i,i,i,nt
O=C(C[C@H]1CC[C@H]2[C@@H](COC[C@H](O)CN2C(=O)Nc2ccc3c(c2)OCO3)O1)N1CCN(c2ccccc2)CC1,i,i,i,90.9,i,nt
O=S(=O)(c1cccs1)N1CCC(CO)(Cc2cccc(F)c2)CC1,i,-23.0,i,nt,i,i
CN1CCN(c2nc(-c3ccc(C(C)(C)C)cc3)nc3ccccc23)CC1,i,i,i,i,i,i
c1ccc(C(c2ccccc2)c2noc(CN3CCC(c4ccncc4)CC3)n2)cc1,i,-43.2,i,i,i,nt
COc1ccc(C(=O)Nc2ccc(C)cc2C(=O)c2ccccc2)cc1,i,-19,i,nt,i,i
O=C(Nc1ccc(-c2ccccc2)cc1)[C@@H]1[C@@H](CO)[C@@H]2Cn3c(cccc3=O)[C@H]1N2Cc1ccccc1,i,i,i,i,i,nt
Cc1ccccc1-c1cnc(C(O)c2ccc(F)cc2C)[nH]1 (configuration not stated),i,i,i,i,i,nt
CCOc1ccc(C(=O)NCC(=O)N2CCCCCCC2)cc1,i,i,i,i,22.2,i
O=C(c1ccc(F)cc1)N1CCCCN2[C@H](C1)[C@H](c1ccc(C#CC3(O)CCCC3)cc1)[C@@H]2CO,i,i,i,i,42.5,nt
Cc1ccc(S(=O)(=O)N2C[C@H](O)COC[C@H]3O[C@@H](CC(=O)NCc4ccc5c(c4)OCO5)CC[C@@H]32)cc1,i,i,i,i,i,nt
COC(=O)C[C@H]1C[C@H]2c3cc(NC(=O)Nc4ccc(OC)cc4)ccc3O[C@H]2[C@@H](CO)O1,nt,i,nt,nt,nt,nt
CO[C@@H](CN(C)Cc1cc(F)ccc1F)[C@H](C)CN([C@@H](C)CO)S(=O)(=O)c1ccc(F)cc1,i,i,i,i,i,nt
CN(C)c1ccc(CN2CCC(C(=O)NC(c3ccc(F)cc3)c3ccc4ccccc4n3)CC2)cc1 (configuration not stated),42.4,i,i,i,i,nt
Cc1cccc(-c2oc3ccc(-c4ccc5c(c4)OCO5)cc3c2-c2ccc(OC3CCCCO3)cc2)c1 (configuration not stated),i,i,107,i,nt,i
C[C@@H]1CN([C@H](C)CO)C(=O)c2cc(C3=CCCC3)cnc2O[C@H]1CN(C)Cc1ccccn1,i,i,i,i,i,nt
CC(C)NC(=O)N(C)C[C@H]1Oc2ccc(NS(C)(=O)=O)cc2CC(=O)N([C@H](C)CO)C[C@H]1C,i,i,i,i,i,nt
COc1ccc(-c2csc(-c3ccc(O)cc3)n2)cc1,i,-28,i,nt,i,i
CO[C@H]1CN(C)C(=O)c2cc(NC(=O)CC(F)(F)F)ccc2OC[C@H](C)N(C(=O)C2CCCCC2)C[C@H]1C,i,i,i,nt,50.1,nt

# Assay outcomes (PubChem BioAssay)
